Measurements: paper PMC4244684 (The Journal of biological chemistry, 2007)
No end group written: not given here.

Biological target: Su(dx) WW4 (Drosophila melanogaster, UniProt Q9Y0H4)
Assay: ITC binding of peptides to Su
Outline: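 Cleaved Su(dx) WW4 (GST fusion from E. coli BL21, glutathione-bead purified, PreScission-cleaved, dialysed overnight into ITC buffer) at 15–35 μm in cell; 1–1.5 mm peptide titrated in. Peptide and protein concentrations set by denaturing Trp/Tyr UV absorbance. 50 mm phosphate, 150 mm NaCl, pH 7.4, degassed; 25 °C. Dilution-corrected heats fitted for ΔH and Ka, n fixed at 1.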

Chain of Su(dx) WW4 (Q9Y0H4 515-557): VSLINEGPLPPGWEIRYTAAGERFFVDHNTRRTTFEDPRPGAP

Row | Sequence | Kd [µM]
1 | AKQPPSYEDC [N2] | 45 ± 3
2 | AKQPPSYEDCIK [N1] | 45 ± 2
